Hits are enriched below; roughly 2.5% of the tested compounds scored in any of these assays.
TDP2 inh: human TDP2 enzyme inhibitors, primary screen, biochemical, epi absorbance, recombinant enzyme; T5PNP hydrolysis, p-nitrophenol absorbance 415 nm; actives 0.34% (n = 370,000); Tyrosyl-DNA phosphodiesterase 2 (Homo sapiens), O95551; inhibition, % at 12.8 µM;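 active means inhibition above the mean of all tested compounds plus 3 SD, set per campaign, cut at about 25% in these data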;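 further: 0% = DMSO with enzyme and 100% = buffer with substrate but no TDP2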
Target sequence (O95551 whole entry, looked up): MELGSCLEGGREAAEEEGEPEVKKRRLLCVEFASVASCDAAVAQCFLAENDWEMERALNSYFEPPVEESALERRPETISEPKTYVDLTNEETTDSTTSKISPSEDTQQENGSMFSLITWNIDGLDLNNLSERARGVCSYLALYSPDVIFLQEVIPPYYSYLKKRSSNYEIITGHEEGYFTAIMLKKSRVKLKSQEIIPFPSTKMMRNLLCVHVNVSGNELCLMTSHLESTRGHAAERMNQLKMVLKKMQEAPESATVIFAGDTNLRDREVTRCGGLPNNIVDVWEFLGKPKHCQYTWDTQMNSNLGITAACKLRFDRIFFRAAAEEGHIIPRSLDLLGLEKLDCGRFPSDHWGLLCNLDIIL
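System – recombinant human TDP2 · Amount – 120 nM TDP2 per well · Buffer or medium – Mg2+-containing Tris-HCl buffer, pH 7.5 · Reagent – T5PNP substrate, 5 mM · Dosing – 12.8 µM single point, 1% DMSO · Incubation – 2 h at 37 °C · Measured by – epi absorbance · Read-out basis – percent inhibition · Benchmarks – high control without enzyme, low control DMSO plus TDP2 · Repeats – singlicate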
GSTO1 inh: inhibitors of recombinant GSTO1, primary screen, counter-screen for RBBP9 inhibitor project, biochemical, fluorescence polarization; Glutathione S-transferase omega-1 (Homo sapiens), P78417; activity-based probe fluorescence polarization; inhibition, % at 5.96 µM; actives 1.1% (n = 300,000);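 active means inhibition above the campaign mean inhibition plus 3 SD, cut at about 35% in these data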;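 further: 0% = GSTO1-1 with DMSO and 100% = wells lacking GSTO1-1 enzyme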
PRMT1 FP inh: PRMT1 methyltransferase inhibitors, primary screen, biochemical, fluorescence polarization. Protein arginine N-methyltransferase 1 (Homo sapiens), Q99873. recombinant PRMT1, activity-based probe fluorescence polarization. inhibition, % at 2.79 µM. actives 1.3% (n = 370,000);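 active means inhibition above about 21% made by adding two undisclosed values, limit read from the data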
Target sequence (Q99873 whole entry, looked up): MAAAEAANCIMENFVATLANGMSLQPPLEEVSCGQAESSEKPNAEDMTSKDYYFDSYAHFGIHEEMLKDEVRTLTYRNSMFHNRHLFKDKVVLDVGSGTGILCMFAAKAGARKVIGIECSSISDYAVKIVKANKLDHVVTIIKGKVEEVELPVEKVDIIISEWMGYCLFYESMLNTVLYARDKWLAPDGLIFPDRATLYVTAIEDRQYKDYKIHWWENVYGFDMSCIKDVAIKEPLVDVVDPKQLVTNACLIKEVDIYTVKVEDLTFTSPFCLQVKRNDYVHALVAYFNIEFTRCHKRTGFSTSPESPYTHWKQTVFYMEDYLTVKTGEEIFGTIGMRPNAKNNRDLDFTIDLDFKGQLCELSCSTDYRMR
Fh CTSL1 inh: Fasciola hepatica cathepsin L1 inhibitors, primary screen, counter-screen for PFM18AAP inhibitor project, biochemical, QFRET, fluorogenic peptide substrate | recombinant F. hepatica cathepsin L1, Z-Leu-Arg-MCA fluorescence | inhibition, % at 5.96 µM | actives 0.49% (n = 300,000);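 active means inhibition above the mean of all tested compounds plus 3 SD, set per screening campaign, cut at about 17% in these data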;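 further: 0% = plate median of test compound wells and 100% = 1 µM Z-Phe-Ala-diazomethylketone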
PAD4 FP inh: human PAD4 inhibitors, primary screen, biochemical, fluorescence polarization, 1536-well format | Protein-arginine deiminase type-4 (Homo sapiens), Q9UM07 | recombinant PAD4, RCA probe fluorescence polarization | inhibition, % at 6.36 µM | actives 0.41% (n = 330,000) | AID 485272, 2010;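 active means percent inhibition above a cutoff equal to the mean of all tested compounds plus 3 SD, cut at about 15% in these data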;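 further: 0% = PAD4 with RCA probe and DMSO and 100% = probe without PAD4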
GSTO1 confirm: GSTO1 inhibitor hit confirmation, counter-screen for RBBP9 inhibitor project, biochemical, fluorescence polarization, triplicate. shares compounds with GSTO1 inh. recombinant GSTO1, probe fluorescence polarization. inhibition, % at 5.96 µM. actives 54% (n = 2,400). AID 2176, 2009;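 active means inhibition above the primary screen's cutoff, its mean inhibition plus 3 SD, cut at about 35% in these data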;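 further: loss of polarization as inhibitors block binding of rhodamine sulfonate ester activity probe; 0% = GSTO1 with DMSO and 100% = wells lacking GSTO1 enzyme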
PAD4 confirm: human PAD4 inhibitors, confirmation, biochemical, fluorescence polarization | recombinant PAD4, RCA probe fluorescence polarization | inhibition, % at 6.36 µM | shares compounds with PAD4 FP inh | actives 28% (n = 1,200) | AID 488796, 2010;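 active means mean inhibition across replicates above the hit cutoff set by the earlier primary screen, cut at about 15% in these data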;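 further: inhibitors block active-site labeling by the probe so polarization falls; 0% = PAD4 with probe and DMSO and 100% = probe without PAD4 enzyme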
PRMT1 confirm: PRMT1 methyltransferase inhibitors, confirmation, biochemical, fluorescence polarization, triplicate; actives 42% (n = 3,300); inhibition, % at 2.79 µM; shares compounds with PRMT1 FP inh; recombinant His-PRMT1, activity-based probe fluorescence polarization; AID 687036, 2013;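 active means mean inhibition across replicates above the hit cutoff derived for the earlier primary screen, cut at about 22% in these data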
Starred values were filed as active, the others as inactive; x = not tested or not shown; + = active, no number; ! = not active in a repeat.

SMILES | TDP2 inh | GSTO1 inh | PRMT1 FP inh | Fh CTSL1 inh | PAD4 FP inh | GSTO1 confirm | PAD4 confirm | others
CN(C)S(=O)(=O)N1C(=O)c2ccccc2C1=O | -16 | 5 | -2 | 3 | 4 | x | x
CCn1c(-c2ccccc2)c(C(=O)CCl)c2ccccc21 | -1 | 60* | 1 | 6 | 21* | 76* | 42*
COc1ccc(S(=O)(=O)Nc2ccccc2C(=O)NC(C)(C)C)cc1OC | 7 | 2 | -1 | -1 | 3 | x | x
COc1ccc(C(=O)c2c(C(F)(F)F)oc3c2C(=O)c2ccccc2C3=O)cc1 | x | 63* | x | 28* | 30* | 66* | 22*
CC(C)CN1C(=O)N2CCc3ccccc3C2CS1(=O)=O (stereo unspecified) | -1 | x | 7 | x | x | x | x
COc1ccccc1NC1=C(N2CCCCC2)C(=O)c2ccccc2C1=O | x | 73* | x | 62* | 38* | 54* | 2
CC(=O)Nc1ccc(NC2=C/C(=N/S(=O)(=O)c3cccs3)c3ccccc3C2=O)cc1 | 77* | 87* | 2 | 102* | 65* | 86* | 45*
O=C(O)c1ccc2c(c1)C1C=CCC1C(c1cc3c(cc1Br)OCO3)N2 (stereo unspecified) | 6 | 12 | -6 | 4 | -7 | x | x
CCOC(=O)c1ccc(N2C(=O)CC(N3CCC(O)(c4ccc(Br)cc4)CC3)C2=O)cc1 (stereo unspecified) | -8 | -6 | 8 | 1 | -6 | x | x
O=C(CSc1nnc(-c2cccnc2)n1Cc1ccco1)Nc1ccc(F)cc1Cl | -2 | x | 13 | x | x | x | x
C=CCOC(=O)N1CCC(NS(=O)(=O)c2ccc3c(c2)CCN3C(C)=O)CC1 | 1 | x | 4 | x | x | x | x
CNC1=C(N(C(C)=O)c2ccc(Br)cc2)C(=O)c2ccccc2C1=O | 53* | 73* | -2 | 33* | 47* | 63* | 16*
Nc1ccc(O)c2c1C(=O)c1ccccc1C2=O | 3 | 49* | 17 | -1 | 49* | 37* | 41*
CCCCNC(=O)c1ccc2nc(-c3ccco3)c(-c3ccco3)nc2c1 | -3 | 70* | 42* | 10 | -7 | 24 | x | PRMT1 confirm=48*
COc1ccc(OC)c(N)c1 | 12 | 46* | 2 | 0 | 38* | 14 | -4
CCc1cc(SC#N)cc(C)c1NC(=O)CCl | -10 | 72* | 31* | 1 | 21* | 74* | 2
COc1ccc(S(=O)(=O)/N=C2\C=C(Nc3ccc(O)cc3)C(=O)c3ccccc32)cc1 | 67* | 94* | 4 | 92* | 62* | 89* | 58*
O=C(O)c1ccc(S(=O)(=O)/N=C2\C=C(Nc3ccccc3F)C(=O)c3ccccc32)cc1 | 89* | 91* | 4 | 80* | 67* | 93* | 65*
COc1ccccc1CNC(=O)NNC(=O)CCn1nc(C)c([N+](=O)[O-])c1C | -1 | x | 0 | x | x | x | x
COCCCNc1c2c3c(cccc3[nH]c1=O)C(=O)c1ccccc1-2 | 1 | 79* | + | 6 | 135* | 92* | 151*
O=C1C(Cl)=C(N2CCN(c3ccccc3[N+](=O)[O-])CC2)C(=O)c2ccccc21 | 62* | 82* | 6 | 9 | 29* | 88* | 8
C=CCN(CC#Cc1ccc(C(F)(F)F)cc1)Cc1ccc(OC)cc1OC | -1 | x | -3 | x | x | x | x
O=C1C(Cl)=C(NCc2cccnc2)C(=O)c2ccccc21 | 11 | 77* | 2 | 27* | 21* | 57* | -7
CC1(C)Nc2ccc(O)cc2-c2c1ssc2=S | 5 | 63* | 22* | 5 | 41* | 25 | 18*
CN(C)c1ccc(N/C=C/C(=O)c2ccccc2)cc1 | 12 | 62* | 22* | 1 | 17* | -1 | -3
SMILES | TDP2 inh | GSTO1 inh | PRMT1 FP inh | Fh CTSL1 inh | PAD4 FP inh | GSTO1 confirm | PAD4 confirm | others
CC1(C(=O)NC(=S)N(CCC#N)c2ccccc2)CC1(Cl)Cl (stereo unspecified) | 4 | 2 | 2 | -6 | 0 | x | x
COCCn1c(N)c(C(=O)NCC2CCCO2)c2nc3ccccc3nc21 (stereo unspecified) | 13 | 102* | 2 | 13 | 76* | 5 | -18
O=C(O)/C=C\C(=O)Nc1ccc(N2CCN(c3ccc(F)cc3)CC2)cc1 | 14 | 58* | 5 | 2 | 24* | 3 | 4
O=c1[nH]c(C2CCN(S(=O)(=O)c3ccc(C(F)(F)F)cc3)CC2)nc2c1nnn2Cc1cccc(F)c1 | 0 | 3 | 1 | 3 | -3 | x | x
CN(C)c1ccc(N=Cc2cccn2C)cc1 | 25* | 83* | 10 | -3 | 25* | 3 | -12
CCc1ccc[n+](-c2[nH]c(=O)sc2/C=N/N=C(\[O-])c2ccncc2)c1 | -5 | 8 | 0 | 8 | 3 | x | x
N#Cc1cccc(Cn2ccc3ccc(-c4ccc5ccn(Cc6cccc(C#N)c6)c5c4)cc32)c1 | 1 | x | -4 | x | x | x | x
Cc1nn(-c2ccccc2)c2[nH]c(=O)c(CNc3ccc(N4CCOCC4)cc3)cc12 | 14 | 39* | -1 | 6 | 20* | 0 | 3
COc1ccc(Cn2cc(CN3[C@@H](CC(C)C)COc4cccc(F)c4S3(=O)=O)nn2)cc1 | -10 | x | -2 | x | x | x | x
COC(=O)[C@]12C[C@H](CC(=O)NCc3ccc(OC)c(OC)c3)C(=O)N(Cc3cccc4ccccc34)C1=C[C@H](COCc1ccccc1)O[C@@H]2C | 5 | x | -2 | x | x | x | x
O=C(Cc1cc(=O)[nH][nH]1)N/N=C/c1c(Cl)cccc1Cl | 10 | 52* | 0 | -4 | 20*! | 1 | -5
CCOC(=O)c1cccc(-c2cc(C(C)=O)c3n(c2=O)CCC3)c1 | 9 | x | -1 | x | x | x | x
CCC[C@H]1[C@@H](OC(=O)NC2CCCCC2)CC[C@@]23CCCN2C(=O)CCC[C@@H]13 | 6 | x | -6 | x | x | x | x
CCCn1c(C)cc(C(=O)CN2C(=O)c3ccccc3S2(=O)=O)c1C | 12 | x | 1 | x | x | x | x
Cc1cc(C)c(S(=O)(=O)/N=C2/C=C(Sc3ncn[nH]3)C(=O)c3ccccc32)cc1C | 67* | 84* | 81* | 92* | 30* | 87* | 5
CC(C)[C@H]1COc2c3ccccc3nn21 | -1 | x | -2 | x | x | x | x
CN(C)c1ccc(/C=N\NC(=O)c2cccc(S(=O)(=O)N(C)C)c2)cc1 | -14 | x | 6 | x | x | x | x
